According to ChEMBL document CHEMBL1667789, “Synthesis of 4H-chromene, coumarin, 12H-chromeno[2,3-d]pyrimidine derivatives and some of their antimicrobial and cytotoxicity activities” (2011):
Activity calls are given as the source filed them. No cut-off for these calls is given here.

How the values were obtained:
[1] = test system: Saccharomyces cerevisiae; assay: Antifungal activity against Saccharomyces cerevisiae ATCC 9080 at 25 ug/ml by agar diffusion method; type: functional; settings: for zone of inhibition at 25 µg/mL: read-out: DIZ
Outline: (§1)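 Agar diffusion on Sabouraud's agar. Fungal strains came from the NODCAR Microbiology laboratory culture collection. Mycostatine was the reference standard.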

[2] = test system: Bacillus subtilis; assay: Antimicrobial activity against Bacillus subtilis ATCC 6633 at 25 ug/ml by agar diffusion method; type: functional; settings: for zone of inhibition at 25 µg/mL: read-out: DIZ
Outline: (§2)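 Agar diffusion on Mueller-Hinton agar. Bacterial strains came from the NODCAR Microbiology laboratory culture collection. Ampicillin was the reference standard.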

[3] = test system: Staphylococcus aureus; assay: Antimicrobial activity against Staphylococcus aureus ATCC 29737 at 25 ug/ml by agar diffusion method; type: functional; settings: for zone of inhibition at 25 µg/mL: read-out: DIZ; outline: as §2
[4] = test system: Bordetella bronchiseptica; assay: Antimicrobial activity against Bordetella bronchiseptica ATCC 4617 at 25 ug/ml by agar diffusion method; type: functional; settings: for zone of inhibition at 25 µg/mL: read-out: DIZ; outline: as §2
[5] = test system: Staphylococcus epidermidis; assay: Antimicrobial activity against Staphylococcus epidermidis ATCC 12228 at 25 ug/ml by agar diffusion method; type: functional; settings: for zone of inhibition at 25 µg/mL: read-out: DIZ; outline: as §2
[6] = test system: Escherichia coli; assay: Antimicrobial activity against Escherichia coli ATCC 14169 at 25 ug/ml by agar diffusion method; type: functional; settings: for zone of inhibition at 25 µg/mL: read-out: DIZ; outline: as §2
[7] = test system: Bacillus pumilus; assay: Antimicrobial activity against Bacillus pumilus ATCC 14884 at 25 ug/ml by agar diffusion method; type: functional; settings: for zone of inhibition at 25 µg/mL: read-out: DIZ; outline: as §2
[8] = test system: Candida albicans; assay: Antifungal activity against Candida albicans ATCC 10231 at 25 ug/ml by agar diffusion method; type: functional; settings: for zone of inhibition at 25 µg/mL: read-out: DIZ; outline: as §1
[9] = test system: Cancer cell lines; assay: Cytotoxicity against human Lung cancer cells; type: functional, cell-based
Outline: (§3)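 Human tumour lines were MCF-7 (breast adenocarcinoma) and HCT (described as lung carcinoma). Cytotoxicity was read by a cell viability assay, with IC50 derived from it.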

[10] = test system: MCF7; assay: Cytotoxicity against human MCF7 cells; type: functional, cell-based; outline: as §3

Compound	diameter of the inhibition zone (DIZ) [1]	diameter of the inhibition zone (DIZ) [2]	zone of inhibition at 25 µg/mL [3] [mm]	diameter of the inhibition zone (DIZ) [4]	zone of inhibition at 25 µg/mL [5] [mm]	diameter of the inhibition zone (DIZ) [6]	diameter of the inhibition zone (DIZ) [7]	diameter of the inhibition zone (DIZ) [8]	diameter of the inhibition zone (DIZ) [3]	diameter of the inhibition zone (DIZ) [5]	zone of inhibition at 25 µg/mL [1] [mm]	zone of inhibition at 25 µg/mL [2] [mm]	zone of inhibition at 25 µg/mL [4] [mm]	zone of inhibition at 25 µg/mL [6] [mm]	zone of inhibition at 25 µg/mL [7] [mm]	zone of inhibition at 25 µg/mL [8] [mm]	inhibition zone (IZ) [1] [mm]	Activity [9]	Activity [10]
CCOC(=O)C1=C(N)Oc2cc(N(CC)CC)ccc2C1c1ccc(F)cc1 (stereo unspecified)	inactive	inactive	14	inactive	14	inactive	inactive	inactive	–	–	–	–	–	–	–	–	–	–	–
CCN(CC)c1ccc2c(c1)OC(/N=C/N(C)C)=C(C#N)C2c1ccc(Cl)cc1 (stereo unspecified)	inactive	inactive	–	inactive	–	inactive	inactive	inactive	inactive	inactive	–	–	–	–	–	–	–	–	–
CCN(CC)c1ccc2c(-c3ccc(Cl)cc3)c(C#N)c(=O)oc2c1	inactive	inactive	–	inactive	–	inactive	inactive	inactive	inactive	inactive	–	–	–	–	–	–	–	–	–
CCN(CC)c1ccc2c(c1)Oc1ncnc(N)c1C2c1ccc(Cl)cc1 (stereo unspecified)	–	–	25	–	24	–	–	–	–	–	20	21	21	20	25	15	–	–	–
CCOC(=O)C1=C(N)Oc2cc(N(CC)CC)ccc2C1c1ccc(Cl)cc1 (stereo unspecified)	inactive	inactive	–	inactive	–	inactive	inactive	inactive	inactive	inactive	–	–	–	–	–	–	–	–	–
NYSTATIN	–	–	–	–	–	–	–	–	–	–	–	–	–	–	–	–	24	–	–
CCOC(=O)C1=C(N)Oc2cc(N(CC)CC)ccc2C1c1ccc(Br)cc1 (stereo unspecified)	inactive	inactive	–	inactive	–	inactive	inactive	inactive	inactive	inactive	–	–	–	–	–	–	–	Not toxic	Not toxic
CCN(CC)c1ccc2c(c1)OC(N(C(C)=O)C(C)=O)=C(C#N)C2c1ccc(Cl)cc1 (stereo unspecified)	inactive	inactive	–	inactive	–	inactive	inactive	inactive	inactive	inactive	–	–	–	–	–	–	–	–	–
CCN(CC)c1ccc2c(c1)Oc1nc(C)[nH]c(=O)c1C2c1ccc(Cl)cc1 (stereo unspecified)	inactive	inactive	–	inactive	–	inactive	inactive	inactive	inactive	inactive	–	–	–	–	–	–	–	–	–
CCN(CC)c1ccc2c(c1)OC(/N=C/c1ccccc1)=C(C#N)C2c1ccc(Cl)cc1 (stereo unspecified)	inactive	inactive	–	inactive	–	inactive	inactive	inactive	inactive	inactive	–	–	–	–	–	–	–	–	–
CCN(CC)c1ccc2c(-c3ccc(Br)cc3)c(C#N)c(=O)oc2c1	inactive	inactive	–	inactive	–	inactive	inactive	inactive	inactive	inactive	–	–	–	–	–	–	–	–	–
CCN(CC)c1ccc2c(c1)Oc1ncn(N)c(=N)c1C2c1ccc(Br)cc1 (stereo unspecified)	–	–	24	–	22	–	–	–	–	–	22	15	21	16	25	15	–	–	–
CCN(CC)c1ccc2c(c1)OC(N)=C(C#N)C2c1ccc(Br)cc1 (stereo unspecified)	inactive	inactive	–	inactive	–	inactive	inactive	inactive	inactive	inactive	–	–	–	–	–	–	–	–	–
CCN(CC)c1ccc2c(-c3ccc(F)cc3)c(C#N)c(=O)oc2c1	inactive	inactive	13	inactive	14	inactive	inactive	inactive	–	–	–	–	–	–	–	–	–	–	–
CCN(CC)c1ccc2c(c1)OC(/N=C/N)=C(C#N)C2c1ccc(Cl)cc1 (stereo unspecified)	inactive	inactive	–	inactive	–	inactive	inactive	inactive	inactive	inactive	–	–	–	–	–	–	–	–	–
CCN(CC)c1ccc2c(c1)OC(N)=C(C#N)C2c1ccc(F)cc1 (stereo unspecified)	inactive	inactive	–	inactive	–	inactive	inactive	inactive	inactive	inactive	–	–	–	–	–	–	–	Not toxic	Not toxic
CCN(CC)c1ccc2c(c1)Oc1ncn(C)c(=N)c1C2c1ccc(Cl)cc1 (stereo unspecified)	–	–	24	–	25	–	–	–	–	–	20	21	20	21	25	14	–	–	–
CCN(CC)c1ccc2c(c1)Oc1ncn(N)c(=N)c1C2c1ccc(Cl)cc1 (stereo unspecified)	–	–	26	–	24	–	–	–	–	–	24	17	22	17	27	16	–	–	–
CC1(C)S[C@@H]2[C@H](NC(=O)[C@H](N)c3ccccc3)C(=O)N2[C@H]1C(=O)O [AMPICILLIN]	–	–	26	–	25	–	–	–	–	–	–	25	24	25	20	–	–	–	–
CCO/C=N/C1=C(C#N)C(c2ccc(Br)cc2)c2ccc(N(CC)CC)cc2O1 (stereo unspecified)	inactive	inactive	–	inactive	–	inactive	inactive	inactive	inactive	inactive	–	–	–	–	–	–	–	–	–
CCN(CC)c1ccc2c(c1)OC(N)=C(C#N)C2c1ccc(Cl)cc1 (stereo unspecified)	inactive	inactive	14	inactive	15	inactive	inactive	inactive	–	–	–	–	–	–	–	–	–	–	–
CCO/C=N/C1=C(C#N)C(c2ccc(Cl)cc2)c2ccc(N(CC)CC)cc2O1 (stereo unspecified)	inactive	inactive	–	inactive	–	inactive	inactive	inactive	inactive	inactive	–	–	–	–	–	–	–	–	–
